Experimental data published in ChEMBL document CHEMBL4265973, “Broad-spectrum antibacterial amphiphilic aminoglycosides: A new focus on the structure of the lipophilic groups extends the series of active dialkyl neamines” (Eur J Med Chem, 2018).
In brackets after ≈: the same amount, converted by molar mass.

Legend:
Escherichia coli [1] = assay: microbe, parasite or virus in culture; settings: ATCC 25922
[2] = Cytotoxicity against mouse J774 cells assessed as cell viability at 30 uM after 24 hrs by MTT assay relative to control; assay type: cell-based; settings: J774 cells, read-out: Activity
In short: (§1)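 Murine J774 macrophages are exposed for 24 h to compound at 10 or 30 µM, then given 0.2 mg/mL MTT for 1 h. The reaction is stopped with DMSO and OD read at 570 nm; viability is metabolic activity as % of control. The number of independent experiments is given per value.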

Staphylococcus aureus [3] = assay: Antibacterial activity against methicillin-resistant Staphylococcus aureus ATCC 33592 by microdilution assay; assay type: functional
In short: (§2)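 Broth microdilution MIC per CLSI recommendations, fresh culture in cation-adjusted Mueller-Hinton broth, starting inoculum 10^6 cells.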

Pseudomonas aeruginosa [4] = assay: Antibacterial activity against Pseudomonas aeruginosa FO3 harboring AAC6'-2A by microdilution assay; assay type: functional
In short: as §2

Acinetobacter lwoffii [5] = assay: Antibacterial activity against Acinetobacter lwoffii ATCC 17925 by microdilution assay; assay type: functional
In short: (§3)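 Broth microdilution per CLSI recommendations, using a fresh culture in cation-adjusted Mueller-Hinton broth (CA-MHB) and a starting inoculum of 10^6 cells; the MIC is the value read.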

Escherichia coli [6] = assay: Antibacterial activity against Escherichia coli PAZ505H8101 harboring AAC6'-1B by microdilution assay; assay type: functional
In short: as §2

Staphylococcus aureus [7] = assay: Antibacterial activity against Staphylococcus aureus ATCC 25923 by microdilution assay; assay type: functional
In short: as §2

Pseudomonas aeruginosa [8] = assay: Antibacterial activity against Pseudomonas aeruginosa ATCC 27853 by microdilution assay; assay type: functional
In short: as §3

Escherichia coli [9] = assay: Antibacterial activity against Escherichia coli L8058.1 harboring ANT2'-1A by microdilution assay; assay type: functional
In short: as §2

Pseudomonas aeruginosa [10] = assay: Antibacterial activity against Pseudomonas aeruginosa PA406 harboring triABC deletion mutant by microdilution assay; assay type: functional
In short: as §2

Acinetobacter lwoffii [11] = assay: Antibacterial activity against Acinetobacter lwoffii AI.88-483 harboring APH3'-6A by microdilution assay; assay type: functional
In short: as §2

Staphylococcus aureus [12] = assay: Antibacterial activity against Staphylococcus aureus SA-1 expressing NorA pump by microdilution assay
Klebsiella pneumoniae = assay: Antibacterial activity against Klebsiella pneumoniae 700603 by microdilution assay; assay type: functional
In short: as §3

[13] = Cytotoxicity against mouse J774 cells assessed as cell viability at 10 uM after 24 hrs by MTT assay relative to control; assay type: cell-based; settings: J774 cells, read-out: Activity
In short: as §1

Pseudomonas aeruginosa [14] = assay: Antibacterial activity against Pseudomonas aeruginosa PA22 harboring surexp MexXY by microdilution assay; assay type: functional
In short: as §2

Compound | MIC (Escherichia coli [1]) | viability at 24 h, 30 µM [2] | MIC (Staphylococcus aureus [3]) | MIC (Pseudomonas aeruginosa [4]) | MIC (Acinetobacter lwoffii [5]) | MIC (Escherichia coli [6]) | MIC (Staphylococcus aureus [7]) | MIC (Pseudomonas aeruginosa [8]) | MIC (Escherichia coli [9]) | MIC (Pseudomonas aeruginosa [10]) | MIC (Acinetobacter lwoffii [11]) | MIC (Staphylococcus aureus [12]) | MIC (Klebsiella pneumoniae) | viability at 24 h, 10 µM [13] | MIC (Pseudomonas aeruginosa [14])
CCCCCCCCCCO[C@@H]1[C@@H](N)[C@@H](O[C@H]2[C@H](O)[C@@H](OCCCCCCCCCC)[C@H](N)C[C@@H]2N)O[C@H](CN)[C@H]1O | 2 µg/mL (≈ 3.32 µM) | 14.5% | 1 to 2 µg/mL (≈ 1.66 to 3.32 µM) | 4 µg/mL (≈ 6.63 µM) | 2 µg/mL (≈ 3.32 µM) | 8 µg/mL (≈ 13.3 µM) | 1 µg/mL (≈ 1.66 µM) | 4 µg/mL (≈ 6.63 µM) | 128 µg/mL (≈ 212 µM) | 8 µg/mL (≈ 13.3 µM) | 64 µg/mL (≈ 106 µM) | 1 µg/mL (≈ 1.66 µM) | 16 µg/mL (≈ 26.5 µM) | 85.5% | 4 µg/mL (≈ 6.63 µM)
CCCCCCCCCCCO[C@@H]1[C@@H](O)[C@H](O[C@H]2O[C@H](CN)[C@@H](O)[C@H](O)[C@H]2N)[C@@H](N)C[C@H]1N | > 128 µg/mL | 83.4% | 8 µg/mL (≈ 16.8 µM) | > 128 µg/mL | 64 µg/mL (≈ 134 µM) | > 128 µg/mL | 32 µg/mL (≈ 67.1 µM) | > 128 µg/mL | > 128 µg/mL | 16 µg/mL (≈ 33.6 µM) | > 128 µg/mL | 8 µg/mL (≈ 16.8 µM) | > 128 µg/mL | 74.7% | > 128 µg/mL
NC[C@H]1O[C@H](O[C@H]2[C@H](O)[C@@H](OCCCCc3ccc4ccccc4c3)[C@H](N)C[C@@H]2N)[C@H](N)[C@@H](OCCCCc2ccc3ccccc3c2)[C@@H]1O | 8 µg/mL (≈ 11.6 µM) | – | 2 µg/mL (≈ 2.91 µM) | 8 µg/mL (≈ 11.6 µM) | 2 µg/mL (≈ 2.91 µM) | 4 µg/mL (≈ 5.82 µM) | 2 µg/mL (≈ 2.91 µM) | 4 µg/mL (≈ 5.82 µM) | 8 µg/mL (≈ 11.6 µM) | 8 µg/mL (≈ 11.6 µM) | > 128 µg/mL | 2 to 4 µg/mL (≈ 2.91 to 5.82 µM) | 32 µg/mL (≈ 46.6 µM) | – | 8 µg/mL (≈ 11.6 µM)
NC[C@H]1O[C@H](O[C@H]2[C@H](O)[C@@H](OCc3ccc4ccccc4c3)[C@H](N)C[C@@H]2N)[C@H](N)[C@@H](OCc2ccc3ccccc3c2)[C@@H]1O | – | 75.7% | – | – | – | – | – | – | – | – | – | – | – | – | –
NC[C@@H]1O[C@H](O[C@H]2[C@@H](O)[C@H](O[C@@H]3[C@@H](O)[C@H](N)C[C@H](N)[C@H]3O[C@H]3O[C@H](CN)[C@@H](O)[C@H](O)[C@H]3N)O[C@@H]2CO)[C@H](N)[C@@H](O)[C@@H]1O [FRAMYCETIN] | 2 µg/mL (≈ 3.25 µM) | – | > 128 µg/mL | 128 µg/mL (≈ 208 µM) | < 0.25 µg/mL | 4 µg/mL (≈ 6.51 µM) | 1 to 2 µg/mL (≈ 1.63 to 3.25 µM) | 64 µg/mL (≈ 104 µM) | 1 µg/mL (≈ 1.63 µM) | 2 to 4 µg/mL (≈ 3.25 to 6.51 µM) | 64 to 128 µg/mL (≈ 104 to 208 µM) | 0.5 to 1 µg/mL (≈ 0.813 to 1.63 µM) | 4 to 8 µg/mL (≈ 6.51 to 13 µM) | – | 32 to 64 µg/mL (≈ 52.1 to 104 µM)
CCCCCCCCCCCO[C@@H]1[C@@H](N)[C@@H](O[C@H]2[C@H](O)[C@@H](O)[C@H](N)C[C@@H]2N)O[C@H](CN)[C@H]1O | 64 µg/mL (≈ 134 µM) | 77.1% | 16 µg/mL (≈ 33.6 µM) | > 128 µg/mL | 32 µg/mL (≈ 67.1 µM) | 32 µg/mL (≈ 67.1 µM) | 16 µg/mL (≈ 33.6 µM) | > 128 µg/mL | 32 µg/mL (≈ 67.1 µM) | 4 to 8 µg/mL (≈ 8.39 to 16.8 µM) | > 128 µg/mL | 16 µg/mL (≈ 33.6 µM) | > 128 µg/mL | 81.8% | > 128 µg/mL
CCCCCCCCCCCO[C@@H]1[C@@H](O)[C@H](O[C@H]2O[C@H](CN)[C@@H](O)[C@H](OCCCCCCC)[C@H]2N)[C@@H](N)C[C@H]1N | 16 µg/mL (≈ 27.8 µM) | 38.8% | 1 µg/mL (≈ 1.74 µM) | 4 µg/mL (≈ 6.96 µM) | 2 µg/mL (≈ 3.48 µM) | 4 µg/mL (≈ 6.96 µM) | 1 µg/mL (≈ 1.74 µM) | 2 µg/mL (≈ 3.48 µM) | 4 µg/mL (≈ 6.96 µM) | 2 µg/mL (≈ 3.48 µM) | > 128 µg/mL | 1 µg/mL (≈ 1.74 µM) | 8 µg/mL (≈ 13.9 µM) | 82.9% | 4 µg/mL (≈ 6.96 µM)
